Measurements reported in ChEMBL document CHEMBL1140543, “Biphenyls as potent vitronectin receptor antagonists. Part 3: Squaric acid amides” (Bioorg Med Chem Lett, 2007).

Assays:
Integrin alpha-V/beta-3 [1] = molecular target: T1, Integrin alpha-V/beta-3 (Homo sapiens, UniProt P05106+P06756); assay: Binding affinity to integrin alpha-v-beta-3 receptor; format: protein-complex assay
Target sequence in this assay (P05106 27-788 limits assumed): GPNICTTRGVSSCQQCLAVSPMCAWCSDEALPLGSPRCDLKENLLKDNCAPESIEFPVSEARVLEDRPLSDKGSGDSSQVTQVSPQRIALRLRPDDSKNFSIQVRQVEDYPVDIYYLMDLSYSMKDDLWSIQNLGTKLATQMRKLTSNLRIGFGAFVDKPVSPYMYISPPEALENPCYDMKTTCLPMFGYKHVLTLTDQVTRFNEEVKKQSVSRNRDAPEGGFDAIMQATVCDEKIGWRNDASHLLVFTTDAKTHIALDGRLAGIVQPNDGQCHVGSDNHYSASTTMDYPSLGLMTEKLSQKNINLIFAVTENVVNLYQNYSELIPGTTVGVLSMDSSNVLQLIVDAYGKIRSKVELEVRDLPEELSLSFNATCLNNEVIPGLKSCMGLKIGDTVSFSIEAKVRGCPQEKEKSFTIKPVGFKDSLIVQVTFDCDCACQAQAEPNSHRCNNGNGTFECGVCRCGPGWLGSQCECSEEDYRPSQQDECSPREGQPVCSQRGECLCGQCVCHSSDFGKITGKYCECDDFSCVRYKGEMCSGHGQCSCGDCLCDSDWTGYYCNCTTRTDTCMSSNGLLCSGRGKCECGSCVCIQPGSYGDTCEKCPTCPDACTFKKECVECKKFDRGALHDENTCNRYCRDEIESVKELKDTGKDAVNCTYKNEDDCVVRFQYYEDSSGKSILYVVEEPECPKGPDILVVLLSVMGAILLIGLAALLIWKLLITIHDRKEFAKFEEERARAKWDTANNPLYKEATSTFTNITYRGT
Target sequence in this assay (P06756 31-889 limits assumed): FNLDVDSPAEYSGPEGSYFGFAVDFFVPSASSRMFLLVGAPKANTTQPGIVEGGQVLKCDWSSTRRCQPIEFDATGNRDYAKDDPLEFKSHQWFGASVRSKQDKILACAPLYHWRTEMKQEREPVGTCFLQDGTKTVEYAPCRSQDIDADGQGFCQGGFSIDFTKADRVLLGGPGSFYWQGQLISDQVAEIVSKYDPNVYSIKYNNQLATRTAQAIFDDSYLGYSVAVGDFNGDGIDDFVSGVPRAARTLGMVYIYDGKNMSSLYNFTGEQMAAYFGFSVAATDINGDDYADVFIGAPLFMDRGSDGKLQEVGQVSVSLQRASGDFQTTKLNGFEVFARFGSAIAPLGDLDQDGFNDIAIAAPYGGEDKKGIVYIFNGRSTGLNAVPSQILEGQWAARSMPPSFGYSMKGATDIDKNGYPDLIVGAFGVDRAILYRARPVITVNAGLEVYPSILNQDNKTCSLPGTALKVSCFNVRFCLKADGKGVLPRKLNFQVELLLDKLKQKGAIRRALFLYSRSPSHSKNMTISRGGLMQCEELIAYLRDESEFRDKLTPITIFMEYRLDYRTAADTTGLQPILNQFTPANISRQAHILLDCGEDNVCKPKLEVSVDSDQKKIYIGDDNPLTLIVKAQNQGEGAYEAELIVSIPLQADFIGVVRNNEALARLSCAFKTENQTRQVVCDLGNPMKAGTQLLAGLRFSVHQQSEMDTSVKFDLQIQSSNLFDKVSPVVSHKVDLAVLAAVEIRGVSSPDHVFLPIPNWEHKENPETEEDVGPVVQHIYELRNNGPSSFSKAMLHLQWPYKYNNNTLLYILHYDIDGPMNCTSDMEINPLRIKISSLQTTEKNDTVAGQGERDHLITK
Target sequence in this assay (P06756 891-1048 limits assumed): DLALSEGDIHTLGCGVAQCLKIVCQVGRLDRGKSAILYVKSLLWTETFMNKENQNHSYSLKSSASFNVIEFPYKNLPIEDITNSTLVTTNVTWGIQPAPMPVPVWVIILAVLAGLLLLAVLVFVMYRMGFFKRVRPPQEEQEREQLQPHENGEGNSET

[2] = molecular target: Integrin alpha-IIb/beta-3 (Homo sapiens, UniProt P05106+P08514); assay: Binding affinity to GP2b3a receptor; format: protein-complex assay
Albumin = Albumin (Homo sapiens, UniProt P02768); assay: Binding affinity to human serum albumin by equilibrium dialysis
Integrin alpha-V/beta-3 [3] = molecular target: T1, Integrin alpha-V/beta-3; assay: Antagonist activity at human integrin alpha-v-beta-3 receptor expressed in HEK293 cells; format: functional, cell-based
Procedure, shortened: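 HEK 293 cells transfected with human αvβ3 were used. Inhibition of the adhesion of purified human vitronectin to these cells gave the cellular αvβ3 affinity.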

[4] = Inhibition of smooth muscle cell migration; format: functional, Homo sapiens
Liver microsomes = assay: Clearance in rat liver microsomes; format: ADME, Microsome

Sequence of Albumin (P02768 whole entry): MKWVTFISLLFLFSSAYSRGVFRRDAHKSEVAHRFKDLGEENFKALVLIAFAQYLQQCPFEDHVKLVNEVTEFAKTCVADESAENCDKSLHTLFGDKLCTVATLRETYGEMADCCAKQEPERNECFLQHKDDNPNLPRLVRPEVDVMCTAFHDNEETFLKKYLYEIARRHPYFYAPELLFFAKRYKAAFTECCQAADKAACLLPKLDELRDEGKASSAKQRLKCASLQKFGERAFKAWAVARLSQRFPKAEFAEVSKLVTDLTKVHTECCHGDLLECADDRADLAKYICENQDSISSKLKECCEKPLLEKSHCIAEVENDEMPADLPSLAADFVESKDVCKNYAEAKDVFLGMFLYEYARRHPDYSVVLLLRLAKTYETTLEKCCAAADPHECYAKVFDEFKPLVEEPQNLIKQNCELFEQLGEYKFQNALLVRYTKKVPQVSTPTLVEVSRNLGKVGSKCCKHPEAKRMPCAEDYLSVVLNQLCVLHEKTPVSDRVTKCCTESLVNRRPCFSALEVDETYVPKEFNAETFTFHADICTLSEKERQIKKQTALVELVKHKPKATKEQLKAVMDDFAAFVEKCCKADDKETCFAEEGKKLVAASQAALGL
Sequence of Integrin alpha-IIb/beta-3 (P05106 27-788 limits assumed): as the sequence (P05106 27-788 limits assumed) above
Sequence of Integrin alpha-IIb/beta-3 (P08514 32-887 limits assumed): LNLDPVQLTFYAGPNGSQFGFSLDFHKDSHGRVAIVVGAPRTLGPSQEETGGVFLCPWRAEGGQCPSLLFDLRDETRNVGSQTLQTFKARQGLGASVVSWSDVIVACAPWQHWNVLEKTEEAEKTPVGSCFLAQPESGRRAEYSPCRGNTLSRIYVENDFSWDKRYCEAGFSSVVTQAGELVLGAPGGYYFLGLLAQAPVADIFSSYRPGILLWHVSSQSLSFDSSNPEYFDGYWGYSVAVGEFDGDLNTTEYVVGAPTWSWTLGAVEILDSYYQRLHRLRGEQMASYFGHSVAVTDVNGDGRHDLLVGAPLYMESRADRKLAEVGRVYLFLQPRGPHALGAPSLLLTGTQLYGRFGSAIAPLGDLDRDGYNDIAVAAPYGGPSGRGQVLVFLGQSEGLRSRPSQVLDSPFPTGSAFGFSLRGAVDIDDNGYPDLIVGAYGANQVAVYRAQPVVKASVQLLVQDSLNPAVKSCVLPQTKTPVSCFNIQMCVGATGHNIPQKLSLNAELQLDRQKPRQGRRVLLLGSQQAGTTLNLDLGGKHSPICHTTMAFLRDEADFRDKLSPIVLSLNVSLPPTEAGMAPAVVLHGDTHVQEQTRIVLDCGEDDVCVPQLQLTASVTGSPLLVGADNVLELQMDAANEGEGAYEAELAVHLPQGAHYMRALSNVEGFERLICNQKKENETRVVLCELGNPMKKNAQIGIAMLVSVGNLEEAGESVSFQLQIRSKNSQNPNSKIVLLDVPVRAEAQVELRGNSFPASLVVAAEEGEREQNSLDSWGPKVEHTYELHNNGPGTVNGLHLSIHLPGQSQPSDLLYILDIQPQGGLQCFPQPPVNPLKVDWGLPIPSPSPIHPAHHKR
Sequence of Integrin alpha-IIb/beta-3 (P08514 891-1039 limits assumed): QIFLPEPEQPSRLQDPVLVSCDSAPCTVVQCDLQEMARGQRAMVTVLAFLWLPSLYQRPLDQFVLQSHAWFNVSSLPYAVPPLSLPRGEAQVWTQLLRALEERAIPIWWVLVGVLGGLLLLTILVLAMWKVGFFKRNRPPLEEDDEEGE

| Structure (SMILES) | Ki (Integrin alpha-V/beta-3 [1]) [nM] | also measured |
| --- | --- | --- |
| Cc1cc(C)c(S(=O)(=O)N[C@@H](Cc2ccc(-c3cccc(NC(=O)c4cccnc4)c3)cc2)C(=O)O)c(C)c1 | 400 |  |
| Cc1cc(C)c(S(=O)(=O)N[C@@H](Cc2ccc(-c3cccc(Nc4n[s+]([O-])nc4NC4CC4)c3)cc2)C(=O)O)c(C)c1 (some centres not stated) | 18 |  |
| Cc1cc(C)c(S(=O)(=O)N[C@@H](Cc2ccc(-c3cccc(NC(=O)c4ncc[nH]4)c3)cc2)C(=O)O)c(C)c1 | 1 |  |
| Cc1cc(C)c(S(=O)(=O)N[C@@H](Cc2ccc(-c3cccc(NC(=O)NC4CC4)c3)cc2)C(=O)O)c(C)c1 |  | Ki [2]: 128 nM; Kd (Albumin): 740 nM; Activity (Integrin alpha-V/beta-3 [3]): 85 nM; Activity [4]: 390 nM |
| Cc1cc(C)c(S(=O)(=O)N[C@@H](Cc2ccc(-c3cccc(Nc4c(NC5CC5)c(=O)c4=O)c3)cc2)C(=O)O)c(C)c1 | 0.5 | Ki [2]: 47 nM; Kd (Albumin): 420 nM; Activity (Integrin alpha-V/beta-3 [3]): 13 nM; CL (Liver microsomes): 65 mL/min/kg; Activity [4]: 10 nM |
| Cc1cc(C)c(S(=O)(=O)N[C@@H](Cc2ccc(-c3cccc(NC(=O)c4ccncc4)c3)cc2)C(=O)O)c(C)c1 | 700 |  |
| Cc1cc(C)c(S(=O)(=O)N[C@@H](Cc2ccc(-c3cccc(NC(=O)c4ccc[nH]4)c3)cc2)C(=O)O)c(C)c1 | 33 |  |
| CC1(C)C2CC[C@]1(S(=O)(=O)N[C@@H](Cc1ccc(-c3cccc(Nc4c(NC5CC5)c(=O)c4=O)c3)cc1)C(=O)O)C(=O)C2 | 0.1 |  |
| Cc1cc(C)c(S(=O)(=O)N[C@@H](Cc2ccc(-c3cccc(NC4=NCCN4)c3)cc2)C(=O)O)c(C)c1 | 1.3 |  |
| CS(=O)(=O)N[C@@H](Cc1ccc(-c2cccc(Nc3c(NC4CC4)c(=O)c3=O)c2)cc1)C(=O)O | 10 |  |
| Cc1cc(C)c(S(=O)(=O)N[C@@H](Cc2ccc(-c3cccc(NC(=O)c4ccco4)c3)cc2)C(=O)O)c(C)c1 | 650 |  |
| Cc1cc(C)c(S(=O)(=O)N[C@@H](Cc2ccc(-c3cccc(Nc4c(NCc5ccccn5)c(=O)c4=O)c3)cc2)C(=O)O)c(C)c1 | 11 |  |
| Cc1cc(C)c(S(=O)(=O)N[C@@H](Cc2ccc(-c3cccc(NC(=O)c4ccccn4)c3)cc2)C(=O)O)c(C)c1 | > 2000 |  |
| Cc1cc(C)c(S(=O)(=O)N[C@@H](Cc2ccc(-c3cccc(Nc4c(NCc5ccccc5)c(=O)c4=O)c3)cc2)C(=O)O)c(C)c1 | 25 |  |
